Measurements reported in ChEMBL document CHEMBL3351507, “11H-Pyrido[3',2':4,5]pyrrolo[3,2-c]cinnoline and pyrido[3',2':4,5]pyrrolo[1,2-c][1,2,3]benzotriazine: two new ring systems with antitumor activity” (2014).
The source made the active and inactive calls. The calls are words filed in the database; no cut-off is given here.

Experiments:
Jurkat [1] = experiment: Cell cycle arrest in human Jurkat cells assessed as accumulation at G2/M phase at 0.5 uM after 24 hrs by propidium iodide staining-based flow cytometry (reference value: 21.9%); type: functional
SF-295 = experiment: Cytotoxicity against human SF295 cells assessed as growth inhibition after 72 hrs by MTT assay; type: functional; conditions: SF-295, 72 h
In short: (§1)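 NCI 60-cell-line panel screen. Compounds were tested at 5 concentrations in 10-fold dilution (10^-4 to 10^-8 M) across the full panel. GI50 was taken as the molar concentration giving 50% inhibition of net cell growth.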

Jurkat [2] = experiment: Cell cycle arrest in human Jurkat cells assessed as accumulation at G2/M phase at 0.25 uM after 24 hrs by propidium iodide staining-based flow cytometry (reference value: 21.9%); type: functional
[3] = Cytotoxicity against human HCT116 cells assessed as growth inhibition after 72 hrs by MTT assay; type: functional; conditions: HCT-116, 72 h
Jurkat [4] = experiment: Cell cycle arrest in human Jurkat cells assessed as accumulation at subG1 phase at 0.5 uM after 24 hrs by propidium iodide staining-based flow cytometry (reference value: 5.3%); type: functional
SK-MEL-5 = experiment: Cytotoxicity against human SK-MEL-5 cells assessed as growth inhibition after 72 hrs by MTT assay; type: functional; conditions: SK-MEL-5, 72 h; in short: as §1
[5] = Cytotoxicity against human OVCAR8 cells assessed as growth inhibition after 72 hrs by MTT assay; type: functional; conditions: OVCAR-8, 72 h; in short: as §1
A549 = experiment: Cytotoxicity against human A549 cells assessed as growth inhibition after 72 hrs by MTT assay; type: functional; conditions: A549, 72 h
Malme-3M = experiment: Cytotoxicity against human MALME-3M cells assessed as growth inhibition after 72 hrs by MTT assay; type: functional
KM12 = experiment: Cytotoxicity against human KM12 cells assessed as growth inhibition after 72 hrs by MTT assay; type: functional; conditions: KM12, 72 h
MDA-MB-468 = experiment: Cytotoxicity against human MDA-MB-468 cells assessed as growth inhibition after 72 hrs by MTT assay; type: functional; conditions: MDA-MB-468, 72 h
SF-268 = experiment: Cytotoxicity against human SF268 cells assessed as growth inhibition after 72 hrs by MTT assay; type: functional; conditions: SF-268, 72 h; in short: as §1
U-251 = experiment: Cytotoxicity against human U251 cells assessed as growth inhibition after 72 hrs by MTT assay; type: functional; conditions: U-251, 72 h; in short: as §1
Jurkat [6] = experiment: Cell cycle arrest in human Jurkat cells assessed as accumulation at subG1 phase at 0.25 uM after 24 hrs by propidium iodide staining-based flow cytometry (reference value: 5.3%); type: functional
SN12C = experiment: Cytotoxicity against human SN12C cells assessed as growth inhibition after 72 hrs by MTT assay; type: functional; in short: as §1
TK-10 = experiment: Cytotoxicity against human TK10 cells assessed as growth inhibition after 72 hrs by MTT assay; type: functional; conditions: TK-10, 72 h; in short: as §1
[7] = Cytotoxicity against human EKVX cells assessed as growth inhibition after 72 hrs by MTT assay; type: functional
[8] = Cytotoxicity against human LoVo/DX cells assessed as growth inhibition after 72 hrs by MTT assay; type: functional
In short: (§2)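 Cells were grown in medium with 10% heat-inactivated FBS plus penicillin/streptomycin: RPMI-1640 for Jurkat and CEM, DMEM for A-431, HAM's F12 for LoVo. The doxorubicin-resistant LoVo subclone was kept with 0.1 µg/mL doxorubicin. Cells were seeded at 5x10^3 per well and pre-incubated 24 h at 37 °C.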

786-0 = experiment: Cytotoxicity against human 786-0 cells assessed as growth inhibition after 72 hrs by MTT assay; type: functional; conditions: 786-0, 72 h
LOX IMVI = experiment: Cytotoxicity against human LOXIMVI cells assessed as growth inhibition after 72 hrs by MTT assay; type: functional
NCI-H322M = experiment: Cytotoxicity against human NCI-H322M cells assessed as growth inhibition after 72 hrs by MTT assay; type: functional
Jurkat [9] = experiment: Cell cycle arrest in human Jurkat cells assessed as accumulation at G1 phase at 0.25 uM after 24 hrs by propidium iodide staining-based flow cytometry (reference value: 62.6%); type: functional
LoVo = experiment: Resistance index, ratio of GI50 for human LoVo/DX cells to GI50 for human LoVo cells; type: functional
In short: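 CEMVbl-100 (vinblastine-selected CEM) was grown in RPMI-1640 with 0.1 µg/mL vinblastine. LoVoDoxo was grown in HAM's F12 with 0.1 µg/mL doxorubicin; parental CEM and LoVo were grown without drug. Media had 10% FBS. 5x10^3 cells were seeded, preincubated 24 h at 37 °C, then exposed 72 h to compound (DMSO <1%). Read-out was MTT; GI50 came from dose-response curves of ≥3 experiments. RI = GI50 resistant / GI50 parental.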

CAKI-1 = experiment: Cytotoxicity against human Caki1 cells assessed as growth inhibition after 72 hrs by MTT assay; type: functional; conditions: CAKI-1, 72 h
MOLT-4 = experiment: Cytotoxicity against human MOLT4 cells assessed as growth inhibition after 72 hrs by MTT assay; type: functional; conditions: MOLT-4, 72 h
HT-29 = experiment: Cytotoxicity against human HT-29 cells assessed as growth inhibition after 72 hrs by MTT assay; type: functional; conditions: HT-29, 72 h
SF-539 = experiment: Cytotoxicity against human SF539 cells assessed as growth inhibition after 72 hrs by MTT assay; type: functional; conditions: SF-539, 72 h; in short: as §1
[10] = Cytotoxicity against human NCI-ADR-RES cells assessed as growth inhibition after 72 hrs by MTT assay; type: functional
MDA-MB-435 = experiment: Cytotoxicity against human MDA-MB-435 cells assessed as growth inhibition after 72 hrs by MTT assay; type: functional; conditions: MDA-MB-435, 72 h
NCI-H226 = experiment: Cytotoxicity against human NCI-H226 cells assessed as growth inhibition after 72 hrs by MTT assay; type: functional; conditions: NCI-H226, 72 h
Jurkat [11] = experiment: Induction of apoptosis in human Jurkat cells assessed as mitochondrial membrane potential depolarization after 24 hrs by JC-1 staining-based flow cytometry; type: functional, cell-based
In short: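 After 24 h of treatment, Jurkat cells were resuspended in HBSS and stained with JC-1. Flow cytometry measured the percentage of cells with low potential (green monomer fluorescence). Mean ± SEM of 3 experiments.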

T47D = experiment: Cytotoxicity against human T47D cells assessed as growth inhibition after 72 hrs by MTT assay; type: functional; in short: as §1
IGROV-1 = experiment: Cytotoxicity against human IGROV1 cells assessed as growth inhibition after 72 hrs by MTT assay; type: functional; conditions: IGROV-1, 72 h
Jurkat [12] = experiment: Induction of apoptosis in human Jurkat cells assessed as loss of plasma membrane asymmetry at 250 to 500 nM after 6 hrs by annexin V-FITC/propidium iodide staining-based flow cytofluorimetric analysis; type: functional, cell-based
In short: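 Jurkat cells were incubated with 250 or 500 nM compound for 6 h or 24 h. They were then double-stained with Annexin V-FITC and propidium iodide and analysed by flow cytometry (488 nm excitation; emission 525 and 585 nm). Mean ± SEM of 3 experiments.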

A-431 = experiment: Cytotoxicity against human A431 cells assessed as growth inhibition after 72 hrs by MTT assay; type: functional; conditions: A-431, 72 h; in short: as §2
[13] = Cytotoxicity against human PC3 cells assessed as growth inhibition after 72 hrs by MTT assay; type: functional; conditions: PC-3, 72 h; in short: as §1

| SMILES | GI50 (SF-295) [µM] | GI50 [3] [µM] | GI50 (SK-MEL-5) [µM] | GI50 [5] [µM] | GI50 (A549) [µM] | GI50 (Malme-3M) [µM] | GI50 (KM12) [µM] | GI50 (MDA-MB-468) [µM] | GI50 (SF-268) [µM] | GI50 (U-251) [µM] | GI50 (SN12C) [µM] | GI50 (TK-10) [µM] | GI50 [7] [µM] | GI50 (786-0) [µM] | GI50 (LOX IMVI) [µM] | GI50 (NCI-H322M) [µM] | GI50 (CAKI-1) [µM] | GI50 (MOLT-4) [µM] | GI50 (HT-29) [µM] | GI50 (SF-539) [µM] | also measured |
| --- | --- | --- | --- | --- | --- | --- | --- | --- | --- | --- | --- | --- | --- | --- | --- | --- | --- | --- | --- | --- | --- |
| COc1ccc2c(c1)nnn1c3ncccc3c(N=O)c21 | 4.69 | 0.06 | 5.01 | 3.9 | 10.8 | 0.77 | 1.03 | 0.032 | 0.47 | 0.72 | 1.4 | 5.08 | 3.38 | 0.33 | 0.8 | 9.67 | 0.089 | 0.0094 | 0.62 | 0.47 | Activity (Jurkat [1]): 44.7%; Activity (Jurkat [2]): 39.4%; Activity (Jurkat [4]): 39.1%; Activity (Jurkat [6]): 22.5%; GI50 [8]: 0.65 µM; Activity (Jurkat [9]): 35.5%; Ratio (LoVo): 0.51; GI50 [10]: 1.42 µM; GI50 (MDA-MB-435): 1.94 µM; GI50 (NCI-H226): 4.14 µM; Activity (Jurkat [11]): Dose-dependent effect; GI50 (T47D): 0.16 µM; GI50 (IGROV-1): 0.11 µM; Activity (Jurkat [12]): inactive; GI50 (A-431): 0.93 µM |
| O=Nc1c2cccnc2n2nnc3ccc(Cl)cc3c12 | 2.07 | 0.19 | 3.82 | 1.8 | 2.2 | 1.22 | 0.91 | 0.14 | 1.21 | 1.27 | 1.46 | 0.94 | 1.83 | 0.84 | 1.03 | 8.6 | 0.13 | 0.018 | 0.91 | 1.89 | GI50 [10]: 0.43 µM; GI50 (MDA-MB-435): 1.26 µM; GI50 (NCI-H226): 2.19 µM; GI50 (T47D): 0.26 µM; GI50 (IGROV-1): 1.35 µM; GI50 [13]: 0.74 µM |
| COc1cc2nnc3c4cccnc4[nH]c3c2cc1OC | 2.43 | 0.13 | 7.33 | 1.25 | 7.9 | 2.28 | 1.91 | 0.23 | 0.54 | 0.92 | 2.27 | 2.38 | 2.43 | 0.32 | 1.41 | 20.6 | 0.18 | 0.018 | 1.34 | 1.73 | GI50 (MDA-MB-435): 2.23 µM; GI50 (NCI-H226): 1.94 µM; GI50 (T47D): 0.4 µM; GI50 (IGROV-1): 1.73 µM; GI50 [13]: 1.49 µM |
| COc1ccc2c(c1)nnc1c3cccnc3[nH]c21 | 1.59 | 0.21 | 5.85 | 0.62 | 7.9 | 1.06 | 1.22 | 0.067 | 0.73 | 0.93 | 1.63 | 4.52 | 2.82 | 0.51 | 0.76 | 10 | 0.11 | 0.029 | 0.75 | 0.64 | Activity (Jurkat [1]): 38.2%; Activity (Jurkat [2]): 45.7%; Activity (Jurkat [4]): 39.8%; Activity (Jurkat [6]): 27.8%; GI50 [8]: 1.21 µM; Activity (Jurkat [9]): 30.2%; Ratio (LoVo): 0.33; GI50 [10]: 1.79 µM; GI50 (MDA-MB-435): 1.44 µM; GI50 (NCI-H226): 2.62 µM; Activity (Jurkat [11]): Dose-dependent effect; GI50 (T47D): 0.49 µM; GI50 (IGROV-1): 0.31 µM; Activity (Jurkat [12]): inactive; GI50 (A-431): 2.35 µM |
| COc1cc2nnn3c4ncccc4c(N=O)c3c2cc1OC | 2.62 | 0.061 | 12.6 | 0.82 | 13.3 | 2.89 | 1.38 | 0.16 | 0.49 | 0.6 | 1.8 | 5.26 | 3.31 | 0.23 | 0.92 | 22.7 | 0.048 | < 0.01 | 0.79 | 1.82 | Activity (Jurkat [1]): 54.3%; Activity (Jurkat [2]): 47.3%; Activity (Jurkat [4]): 21.7%; Activity (Jurkat [6]): 18.7%; GI50 [8]: 4.33 µM; Activity (Jurkat [9]): 37.3%; Ratio (LoVo): 1.11; GI50 [10]: 0.38 µM; GI50 (MDA-MB-435): 2.38 µM; GI50 (NCI-H226): 3.7 µM; Activity (Jurkat [11]): Dose-dependent effect; GI50 (T47D): 0.21 µM; GI50 (IGROV-1): 1.94 µM; Activity (Jurkat [12]): inactive; GI50 [13]: 2.36 µM; GI50 (A-431): 1.41 µM |
